An excerpt weighted towards active compounds, which were near 3.1% of everything screened.
OX1R antag-1 = blocks the human orexin 1 receptor; inhibition, % at 6.6 µM; hit rate 1.8% among 330,000; OX1R-expressing cells, FRET antagonist read-out; O43613; in the data active = inhibition mostly above about 38%, no sharp cut-off; inactive = mostly below about 40%
CHO parental Ca = counter-screen: ATP calcium response change in parental CHO cells | inhibition, % at 5.6 µM | hit rate 0.63% among 330,000 | parental CHO-K1, ATP-induced calcium, Fluo-8 fluorescence | AID 463079;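 active = inhibition above that plate's mean sample inhibition plus 3 SD, cut at about 26% in these data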
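Material – parental CHO cells · Reagent – ATP stimulus · Compound – single nominal dose of 5.6 µM per compound · Detection – Fluo-8 fluorescence · Read-out basis – percent inhibition of calcium signal · Controls – ATP-challenged DMSO wells low, unchallenged DMSO wells high · Repeats – no replicates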
OX1R antag-2 = human HCRTR1 antagonism; O43613; CHO/OX1R cells, Fluo-8 calcium fluorescence, orexin A; inhibition, % at 5 µM; hit rate 0.43% among 330,000; AID 434989;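 active = inhibition above its plate's threshold, mean inhibition of all tested compounds on the plate plus 3 SD, cut at about 37% in these data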
GPR7 antagonist = blocks human GPR7 receptor signaling. hit rate 1.1% among 290,000. inhibition, % at 4.4 µM. GPR7-expressing cells, fluorescence antagonist assay. P48145; in the data active = inhibition above about 16%, passing the limit was not always enough;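 also: cells stimulated with the agonist NPW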
Target sequence (P48145 whole entry, looked up): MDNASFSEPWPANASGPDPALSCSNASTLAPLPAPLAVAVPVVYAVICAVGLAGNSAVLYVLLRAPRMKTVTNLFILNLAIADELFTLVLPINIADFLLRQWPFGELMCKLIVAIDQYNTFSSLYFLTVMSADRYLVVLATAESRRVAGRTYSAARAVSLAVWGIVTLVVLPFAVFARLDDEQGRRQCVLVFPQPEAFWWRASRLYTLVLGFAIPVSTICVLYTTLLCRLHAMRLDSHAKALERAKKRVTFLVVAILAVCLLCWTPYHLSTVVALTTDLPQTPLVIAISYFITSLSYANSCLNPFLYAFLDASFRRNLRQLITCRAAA
GalR3 antagonist = blocks the human galanin receptor 3; HEK293 GalR3-CNG cAMP membrane potential fluorescence; galR3 body fused to GalR1 C-terminus; hit rate 0.44% among 360,000; inhibition, % at 3 µM; AID 651719;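 active = inhibition above the screen-wide average plus 3 SD, cut at about 13% in these data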;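 also: forskolin and galanin both at EC90 stimulate the cells; cAMP rise reported by CNG channel membrane potential dye signal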
Target sequence (O60755 1-299 limits assumed): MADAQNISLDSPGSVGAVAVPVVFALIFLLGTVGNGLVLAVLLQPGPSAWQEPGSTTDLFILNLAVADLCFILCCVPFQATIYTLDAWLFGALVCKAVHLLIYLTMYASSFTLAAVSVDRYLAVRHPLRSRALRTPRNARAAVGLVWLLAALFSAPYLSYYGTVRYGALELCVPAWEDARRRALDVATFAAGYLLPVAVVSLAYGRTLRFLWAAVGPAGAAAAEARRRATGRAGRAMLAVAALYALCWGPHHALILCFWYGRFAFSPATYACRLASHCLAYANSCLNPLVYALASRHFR
Each line names hits and unclear results; the compound was inactive in the other large screens.

COc1ccc(OC)c2c1sc(=NC(=O)c1ccco1)n2C	none (no result: GalR3 antagonist)
O=C(Nc1nc2ccccc2s1)c1ccccc1[N+](=O)[O-]	none
Cc1c(C(=O)OCc2nc3ccsc3c(=O)[nH]2)oc2ccccc12	OX1R antag-1 49 (no result: GPR7 antagonist)
O=[N+]([O-])c1ccc(Sc2cccc[n+]2[O-])c2nonc12	GPR7 antagonist 19.8 (no result: OX1R antag-1, CHO parental Ca, OX1R antag-2)
Oc1ccccc1-c1cc(-c2ccc3c(c2)OCCO3)n[nH]1	OX1R antag-1 59
O=[N+]([O-])c1ccc(NCCNCCOc2nonc2-c2ccccc2)c([N+](=O)[O-])c1	OX1R antag-1 43
CSCC(=O)NC1CCCc2c1cnn2-c1cc(F)cc(F)c1 (stereo not drawn)	none (no result: OX1R antag-1, CHO parental Ca, OX1R antag-2)
O=C(CCN1C(=O)S/C(=C\c2ccccc2)C1=O)N1CCOCC1	OX1R antag-1 56
CCCCNS(=O)(=O)c1cccc(NC(=O)[C@@H]2O[C@H](CO)[C@@H](O)[C@H]2O)c1	none (no result: OX1R antag-1, CHO parental Ca, OX1R antag-2, GPR7 antagonist)
Cn1c(=O)oc2cc(S(=O)(=O)N3CCC(C(=O)NCCc4ccccc4)CC3)ccc21	CHO parental Ca 41
CCOc1ccc(-n2c(SCc3nc(-c4cccs4)no3)nnc2-c2ccncc2)cc1	GPR7 antagonist 17.9
O=C(Cc1cccc2ccccc12)NNC(=O)c1ccc(Br)o1	OX1R antag-1 51
C[C@]12C(=O)N(c3ccc(F)cc3)C(=O)N1[C@H]1c3ccccc3OC[C@@H]1[C@H]2c1ccccc1	none (no result: GPR7 antagonist)
Cn1c(=O)c(NC2CCCCC2)c2c3c(cccc31)C(=O)c1ccccc1-2	none (no result: OX1R antag-1, CHO parental Ca, OX1R antag-2)
O=C1Nc2ccc(S(=O)(=O)NCCCO)c3cccc1c23	none (no result: OX1R antag-1, CHO parental Ca, OX1R antag-2)
Cc1nn(Cc2ccc(Cl)c(Cl)c2)c(C)c1NC(=O)c1cc(CC(C)C)on1	CHO parental Ca 32.9
CC(=O)N1CCN(S(=O)(=O)c2cccc(C(=O)NNC(=O)COc3ccc(F)cc3)c2)CC1	none (no result: GPR7 antagonist)
Cc1ccccc1NC(=O)CN(C)S(=O)(=O)c1ccc(-c2ccc(=O)[nH]n2)s1	none
COc1ccc(C(=O)/C=C/Nc2ccc(S(=O)(=O)Nc3cccc(C(C)=O)c3)cc2)cc1	OX1R antag-1 70.7, CHO parental Ca 36.4, OX1R antag-2 46.7
COc1ccc2[nH]c3c(c2c1)CCn1c-3nc2ccccc2c1=O	OX1R antag-1 47.2 (no result: GalR3 antagonist)
COc1ccccc1-c1cc2nc(C)cc(C)n2n1	OX1R antag-1 62
CC(=O)NCC1CCCN(C(=O)c2ccc(OC3CCN(Cc4ccccn4)CC3)cc2)C1 (stereo not drawn)	none
Cc1cc(N2CCC(C(=O)Nc3ccc(F)cc3)CC2)nc(-c2ccccc2)n1	none
N=C1/C(=C\c2coc3ccccc3c2=O)C(=O)N=C2SC=CN12	CHO parental Ca 29.7
CCN(c1ccccc1)S(=O)(=O)c1ccc(Cl)c(NC(=O)COC(=O)c2ccc(O)cc2)c1	none
COc1ccc(Cl)cc1N(C(=O)c1ccco1)C(C(=O)NC1CCCC1)c1ccncc1 (stereo not drawn)	none
COC(=O)C(=Cc1ccc(-c2ccsc2C(=O)OC)o1)C(=O)OC	OX1R antag-1 50
CCOC(=O)COn1c(=O)c(-c2ccccc2)[n+]([O-])c2ccccc21	none
O=C(c1[nH]c(C(F)(F)F)nc1-c1ccccc1)N1CCN(c2c(Cl)cncc2Cl)CC1	none (no result: OX1R antag-1, CHO parental Ca, OX1R antag-2, GPR7 antagonist)
C/C(=N\Nc1ccc([N+](=O)[O-])cc1)c1cc2ccccc2o1	OX1R antag-1 55.4, CHO parental Ca 40.8, OX1R antag-2 55.4
O=C(Cn1cnc2c(NCc3ccccc3)ncnc21)NCCc1cc2ccccc2[nH]1	OX1R antag-1 34.1 (no result: GPR7 antagonist)
S=C(NCc1ccccc1)NCc1ccc(CNC(=S)NCc2ccccc2)cc1	CHO parental Ca 48
COc1cccc(CNC(=O)CN2C(=O)COc3ccc(S(=O)(=O)N4CCC(C)CC4)cc32)c1	none
CCn1c(SCC(=O)NCc2ccc3c(c2)OCO3)nnc1-c1ccco1	none
COc1ccc(NC(=O)c2cc(-c3cc(C)cc(C)c3O)n[nH]2)cc1Cl	OX1R antag-1 79
COc1cccc(N=Nc2ccc(O)c3ncccc23)c1	CHO parental Ca 55.5, OX1R antag-2 49.3
O=[N+]([O-])c1cc(Br)c(Nc2ccccc2)c([N+](=O)[O-])c1	OX1R antag-1 50
O=C(O)c1ccc(NCc2cccnc2)c([N+](=O)[O-])c1	OX1R antag-1 54.5
COc1ccc(-c2cc(C(=O)N/N=C(\C)c3cccnc3)c3cc(C)ccc3n2)cc1OC	none
COc1cccc2cc(C(=O)CS(=O)(=O)c3ccc(Cl)cc3)c(=O)oc12	OX1R antag-1 42.7
COCC(=O)Nc1ccc2c(c1)[C@@H]1C[C@H](CC(=O)NCc3cccc(F)c3)O[C@@H](CO)[C@@H]1O2	none (no result: OX1R antag-1, CHO parental Ca, OX1R antag-2, GPR7 antagonist)
CCC(=O)N(C)C[C@H]1Oc2cc(-c3cccnc3)ccc2S(=O)(=O)N([C@H](C)CO)C[C@H]1C	none (no result: OX1R antag-1, CHO parental Ca, OX1R antag-2, GPR7 antagonist)
O=C(Nc1ccc2c(c1)OCCO2)C(C1CC1)n1c(=O)c(-c2ccccc2)nc2ccccc21 (stereo not drawn)	none (no result: OX1R antag-1, CHO parental Ca, OX1R antag-2, GPR7 antagonist)
CSC1=C(C#N)C(c2ccccc2Cl)C(C(=O)c2cccs2)C(O)(C(F)(F)F)N1 (stereo not drawn)	OX1R antag-1 62.4
CCN(Cc1ccccc1)C(=O)Nc1c(Cl)cccc1Cl	none (no result: OX1R antag-1, CHO parental Ca, OX1R antag-2, GPR7 antagonist)
Cc1c(Cl)ccc(S(=O)(=O)N2CCN(C)CC2)c1Cl	none (no result: OX1R antag-1, CHO parental Ca, OX1R antag-2, GPR7 antagonist)
CC(=O)Nc1cccc(OCc2cnc(Cl)s2)c1	GPR7 antagonist 19.9
O=C(CSc1nnc(-c2cccc(Br)c2)o1)NCC1CCCO1 (stereo not drawn)	none (no result: OX1R antag-1, CHO parental Ca, OX1R antag-2, GPR7 antagonist)
CC(O)CNc1nc2sc3c(c2c(=O)n1CCc1ccccc1)CCCCC3 (stereo not drawn)	none
CCOC(=O)/C(=C\c1ccc([N+](=O)[O-])o1)NC(=O)c1ccccc1	OX1R antag-1 43 (no result: GalR3 antagonist)
Cc1ccc(NC(=O)CCC(=O)N/N=C/c2cccs2)cc1	none
O=C(CN1CCN(CCN2C(=O)c3cccc4cccc(c34)C2=O)CC1)c1ccc(F)cc1	OX1R antag-1 45
COc1ccc(C)cc1N=Nc1ccc(O)c2ncccc12	none (no result: OX1R antag-1, CHO parental Ca, OX1R antag-2)
C=CCCCCCCCCc1nc(SCC(=O)O)n[nH]1	none
COC(=O)c1sccc1NC(=O)c1c(Cl)cnn1C	none
O=C(NCC1CCN(Cc2ccccc2F)CC1)C1CCCN(c2ncnc3c2nc2n3CCCCC2)C1 (stereo not drawn)	GalR3 antagonist 15
CCOc1ccc2nc3cc(NCc4ccc(OC)cc4)ccc3c(N)c2c1	OX1R antag-1 44 (no result: GalR3 antagonist)
Brc1cccc(-c2n[nH]c(-c3ccccc3)n2)c1	OX1R antag-1 71, CHO parental Ca 97, OX1R antag-2 63
NC(=O)c1oc2ccccc2c1NC(=O)c1ccc(F)cc1	none
O=C(CN1CCCC1c1cccs1)Nc1cccc(S(=O)(=O)N2CCCC2)c1 (stereo not drawn)	OX1R antag-1 32 (no result: GPR7 antagonist)
OC1(c2ccc(OC(F)F)cc2)CSC(=Nc2cccnc2)N1Cc1ccco1 (stereo not drawn)	GPR7 antagonist 20 (no result: OX1R antag-1, CHO parental Ca, OX1R antag-2)
C=C(C)c1cccc(C(C)(C)NC(=O)N2CCN(C(=O)OCC)CC2)c1	none (no result: OX1R antag-1, CHO parental Ca, OX1R antag-2, GPR7 antagonist)
O=C1C=C(NCc2ccc(Cl)cc2Cl)C2(CCCCC2)O1	GPR7 antagonist 20.8
O=c1oc(Nc2cccc(F)c2)nc2ccccc12	none
COc1ccc(N=Nc2ccc(O)c3ncccc23)cc1	CHO parental Ca 50.5

Screening results as filed in PubChem BioAssay.
